Assay results: ChEMBL document CHEMBL5647689, “Functional role and therapeutic potential of the pim-1 kinase in colon carcinoma” (Neoplasia, 2013)
The source made the active and inactive calls. No cut-off for these calls is given here.

What was measured:
HCT-116 [1] = assay: Antitumor activity against PEI complexed siRNA-mediated Pim-1 knockout human HCT-116 cells xenografted in athymic nude mouse assessed as increase in pim-1 levels in tumor at 40 to 70 mg/kg, ip administered on day 3 to 4 measured after 14 days by immunohistochemical staining based analysis; assay type: functional, organism-based; conditions: dose 40-70 mg/kg, time 14.0 day
In short: (§1)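 Nude mice (Foxn1nu, 6–8 weeks) carried s.c. HCT-116 flank tumours (1.5 x 10^6 cells) and were randomized at 40–50 mm3, n = 12 tumours/group. PEI F25-LMW-complexed siRNA (Pim-1 or control) was given at 10 µg i.p. every 2–3 days; 70 or 40 mg/kg in PBS was given i.p. every 3–4 days. Paraffin tumour sections were stained for Pim-1 and ranked 0–4.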

HCT-116 [2] = assay: cells; conditions: Homo sapiens, HCT-116, 72 h
[3] = Toxicity in athymic nude mouse xenografted with human HCT-116 cells assessed as change in body weight at 40 mg/kg, ip administered twice a week measured after 14 days; assay type: organism-based; conditions: in vivo, 336 h, time 14 day
HCT-116 [4] = assay: Antiproliferative activity against siRNA-mediated Pim-1 knockout human HCT-116 cells assessed as increase in pim-1 mRNA levels measured after 24 hrs by q-PCR analysis; assay type: functional, cell-based; conditions: dose 1-3 µM
In short: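 HCT-116 cells seeded at 3.5 x 10^5 per six-well well under standard conditions, then exposed 24 h at 37°C to 1 or 3 µM in IMDM/10% FCS. Total RNA was extracted by phenol/chloroform, and Pim-1 mRNA was measured by SYBR Green qPCR run in parallel with actin. Levels were expressed as 2^CP(target)/2^CP(actin).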

HCT-116 [5] = assay: Induction of apoptosis in siRNA-mediated Pim-1 knockout human HCT-116 cells assessed as fold increase in caspase 3/7 activity incubated for 72 hrs by Caspase-Glo 3/7 reagent based microplate reader analysis; assay type: functional
In short: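 HCT-116 cells, 5 x 10^2 per well, transfected with 20 nM siPim-1 […], held 72 h at 37°C. Caspase substrate diluted 1:5 in serum-free medium added for 1 h at room temperature in the dark; luminescence read. Signal normalized to a parallel WST-1 assay on the same plate. Means ± SEM.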

HCT-116 [6] = assay: Synergistic antitumor activity against PEI complexed siRNA-mediated Pim-1 knockout human HCT-116 cells xenografted in athymic nude mouse assessed as tumor growth inhibition at 40 mg/kg, ip administered on day 3 to 4 measured after 14 days; assay type: functional; conditions: HCT-116, 336 h, time 14 day, read-out: TGI
HCT-116 [7] = assay: Antitumor activity against PEI complexed siRNA-mediated luciferase knockout human HCT-116 cells xenografted in athymic nude mouse assessed as increase in pim-1 levels in tumor at 40 to 70 mg/kg, ip administered on day 3 to 4 measured after 14 days by immunohistochemical staining based analysis; assay type: functional, organism-based; conditions: dose 40-70 mg/kg, time 14.0 day; in short: as §1
[8] = Toxicity in athymic nude mouse xenografted with human HCT-116 cells assessed as change in body weight at 70 mg/kg, ip administered twice a week measured after 14 days; assay type: organism-based; conditions: in vivo, 336 h, time 14 day
HCT-116 [9] = assay: cells; conditions: Homo sapiens, HCT-116, 72 h; remark: listed apart in the source
HCT-116 [10] = assay: Synergistic antitumor activity against human HCT-116 cells xenografted in athymic nude mouse assessed as tumor growth inhibition at 70 mg/kg, ip administered on day 3 to 4 measured after 14 days; assay type: functional; conditions: HCT-116, 336 h, time 14 day, read-out: TGI
[11] = Toxicity in athymic nude mouse xenografted with human HCT-116 cells assessed as behavioural changes in at 40 mg/kg, ip administered twice a week measured after 14 days; assay type: organism-based; conditions: in vivo, 336 h, time 14 day
HCT-116 [12] = assay: Synergistic antitumor activity against PEI complexed siRNA treated human HCT-116 cells xenografted in athymic nude mouse assessed as tumor growth inhibition at 40 mg/kg, ip administered on day 3 to 4 measured after 14 days; assay type: functional; conditions: HCT-116, 336 h, time 14 day, read-out: TGI
HCT-116 [13] = assay: Synergistic antitumor activity against PEI complexed siRNA-mediated luciferase knockout human HCT-116 cells xenografted in athymic nude mouse assessed as tumor growth inhibition at 70 mg/kg, ip administered on day 3 to 4 measured after 14 days; assay type: functional; conditions: HCT-116, 336 h, time 14 day, read-out: TGI
HCT-116 [14] = assay: Synergistic antitumor activity against PEI complexed siRNA-mediated Pim-1 knockout human HCT-116 cells xenografted in athymic nude mouse assessed as tumor growth inhibition at 70 mg/kg, ip administered on day 3 to 4 measured after 14 days; assay type: functional; conditions: HCT-116, 336 h, time 14 day, read-out: TGI
HCT-116 [15] = assay: Induction of apoptosis in human HCT-116 cells assessed as fold increase in caspase 3/7 activity incubated for 72 hrs by Caspase-Glo 3/7 reagent based microplate reader analysis; assay type: functional
[16] = Toxicity in athymic nude mouse xenografted with human HCT-116 cells assessed as behavioural changes in at 70 mg/kg, ip administered twice a week measured after 14 days; assay type: organism-based; conditions: in vivo, 336 h, time 14 day
HCT-116 [17] = assay: Induction of miR-15b mediated pim-1 expression in human HCT-116 cells assessed as increase in luciferase activity at 3 uM incubated for 72 hrs by luminometer analysis; assay type: functional, cell-based
In short: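 HCT-116 cells (3 x 10^4 per 24-well well) co-transfected via PEI F25-LMW with 125 ng pGL3 luciferase reporter carrying Pim-1 3′UTR, intact or miR-15b-seed-mutated. After 48 h, 1 or 3 µM in IMDM/10% FCS was added for 24 h at 37°C. Lysate was mixed with luciferase substrate and read on a luminometer.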

[18] = Downregulation of miR-15b expression in human HCT-116 cells at 3 uM incubated for 24 hrs by […] analysis; assay type: functional
HCT-116 [19] = assay: Downregulation of p-STAT3 levels at serine 727 residue in human HCT-116 cells at 2 uM incubated for 24 hrs by Western blotting analysis; assay type: functional, cell-based
In short: (§2)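 HCT-116 lysates were made on ice in PBS with 1 mM EDTA, 1% NP-40, protease and phosphatase inhibitors, then sonicated and cleared by centrifugation. Protein was measured by DC assay. 40 µg ran on 10% SDS-PAGE and went onto PVDF (0.45 µm). Blocking used 5% milk/TBST; primary antibodies ran overnight at 4°C, then HRP secondaries for 1 h. Detection was ECL with densitometric quantitation of scanned bands.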

HCT-116 [20] = assay: Downregulation of E-cadherin levels in human HCT-116 cells at 2 uM incubated for 24 hrs by Western blotting analysis; assay type: functional, cell-based; in short: as §2
HCT-116 [21] = assay: Downregulation of p-p21 levels in human HCT-116 cells at 2 uM incubated for 24 hrs by Western blotting analysis; assay type: functional, cell-based; in short: as §2
HCT-116 [22] = assay: Downregulation of c-Myc levels in human HCT-116 cells at 2 uM incubated for 24 hrs by Western blotting analysis; assay type: functional, cell-based; in short: as §2
HCT-116 [23] = assay: Downregulation of pim-1 levels in human HCT-116 cells at 2 uM incubated for 24 hrs by Western blotting analysis; assay type: functional, cell-based; in short: as §2
HCT-116 [24] = assay: Induction of apoptosis in siRNA-mediated Pim-1 knockout human HCT-116 cells assessed as increase in caspase 3/7 activity at 0.7 uM incubated for 72 hrs by Caspase-Glo 3/7 reagent based microplate reader analysis; assay type: functional, cell-based
In short: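 HCT-116 cells (1 x 10^3/well) were exposed to the inhibitor in IMDM/10% FCS for 72 h at 37°C. Caspase-3/7 was read by Caspase-Glo 3/7: substrate diluted 1:5 in serum-free medium, 1 h at room temperature in the dark, then luminescence. A WST-1 assay run in parallel on the same plate normalized for cell density.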

HCT-116 [25] = assay: Antiproliferative activity against siRNA-mediated Pim-1 knockout human HCT-116 cells assessed as reduction in cell viability measured after 72 hrs; assay type: functional, cell-based; conditions: dose 0.066-66 µM
In short: (§3)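 HCT-116 (1 x 10^3/well) or LS174T (3 x 10^3/well) cells were grown in IMDM/10% FCS at 37°C, 5% CO2. The medium was replaced with IMDM/10% FCS containing the inhibitor at the indicated concentrations, and cells were kept 72 h at 37°C. Inhibitor stock was 20 mg/ml in DMSO, diluted in PBS or medium.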

LS174T = assay: Antiproliferative activity against siRNA-mediated Pim-1 knockout human LS174T cells assessed as reduction in cell viability measured after 72 hrs; assay type: functional, cell-based; conditions: dose 0.13-130 µM; in short: as §3

O=c1[nH]cc(F)c(=O)[nH]1 [FLUOROURACIL]
Activity (HCT-116 [1]): Active | IC50 (HCT-116 [2]): 3.2 µM | Activity [3]: Non-Toxic | Activity (HCT-116 [4]): Dose-Dependent Effect | fold change (FC) (HCT-116 [5]): 1.4 | inhibition in vivo at 40 mg/kg (HCT-116 [6]): ~60% | Activity (HCT-116 [7]): Active | Activity [8]: Toxic | IC50 (HCT-116 [9]): 10.1 µM | inhibition in vivo at 70 mg/kg (HCT-116 [10]): ~40% | Activity [11]: Non-Toxic | inhibition in vivo at 40 mg/kg (HCT-116 [12]): ~20% | inhibition in vivo at 70 mg/kg (HCT-116 [13]): ~30% | inhibition in vivo at 70 mg/kg (HCT-116 [14]): ~30% | fold change (FC) (HCT-116 [15]): ~1.7 | Activity [16]: Toxic | Activity (HCT-116 [17]): Active | Activity [18]: 40%

Cn1c2c(c3ccc(Cl)c(Cl)c31)C(C#N)C1(CCNCC1)NC2=O (stereo unspecified)
Activity (HCT-116 [19]): Active | Activity (HCT-116 [20]): Active | Activity (HCT-116 [21]): Active | Activity (HCT-116 [22]): Active | Activity (HCT-116 [23]): Active | Activity (HCT-116 [24]): Active | Activity (HCT-116 [25]): Dose-Dependent Effect | Activity (LS174T): Dose-Dependent Effect
